Activity calls are given as the source filed them. No cut-off for these calls is given here.
What was measured:
MCF7 [1] = assay: Reduction in mitochondrial membrane potential in human MCF7 cells at 0.5 and 1 uM incubated for 48 hrs by JC1 dye staining based flow cytometry; assay type: functional, cell-based
How it was run: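 MCF-7 cells (1 × 10^6 per well) in six-well plates were treated 48 h, trypsinized, washed in PBS and stained with 5 µg/mL JC-1 for 15 min at 37 °C. Cells were rinsed three times, resuspended in prewarmed medium and analysed by flow cytometry in the FL1 and FL2 channels.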

MCF7 [2] = assay: Induction of apoptosis in human MCF7 cells assessed as increase in p21 protein levels at 1 uM incubated for 48 hrs by Western blot method; assay type: functional, cell-based
How it was run: (§1)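 MCF-7 cells were treated for 48 h and lysed in ice-cold RIPA buffer with PMSF, aprotinin, leupeptin, pepstatin and NaF. Protein was quantified by Bradford, and 50 µg per lane was run on 12% SDS-PAGE and transferred to PVDF. Membranes were blocked 2 h in TBST with 5% blocking powder, probed with primary antibody overnight and HRP secondary for 1 h at room temperature, then detected by chemiluminescence.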

MCF7 [3] = assay: Induction of cell cycle arrest in human MCF7 cells assessed as accumulation at S phase at 0.5 uM incubated for 48 hrs by propidium iodide staining based flow cytometry (reference value: 0.99%); assay type: functional
How it was run: (§2)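 MCF-7 cells were treated 48 h, harvested, washed in PBS, fixed in ice-cold 70% ethanol and stained with propidium iodide. Phase distribution was measured by flow cytometry and compared with untreated cells.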

MCF7 [4] = assay: Induction of apoptosis in human MCF7 cells assessed as late apoptotic cells levels at 0.5 uM incubated for 48 hrs by Annexin V-FITC and propidium iodide staining based flow cytometry (reference value: 3.08%); assay type: functional
MCF7 [5] = assay: Induction of ROS generation in human MCF7 cells at 0.5 uM incubated for 48 hrs by DCFDA dye based flow cytometry (reference value: 1.2%); assay type: functional
MCF7 [6] = assay: Induction of cell cycle arrest in human MCF7 cells assessed as accumulation at G2/M phase at 1 uM incubated for 48 hrs by propidium iodide staining based flow cytometry (reference value: 11.98%); assay type: functional; how it was run: as §2
MCF7 [7] = assay: Induction of cell cycle arrest in human MCF7 cells assessed as accumulation at G0/G1 phase at 0.5 uM incubated for 48 hrs by propidium iodide staining based flow cytometry (reference value: 77.79%); assay type: functional; how it was run: as §2
MCF7 [8] = assay: Induction of cell cycle arrest in human MCF7 cells assessed as accumulation at sub G1 phase at 0.5 uM incubated for 48 hrs by propidium iodide staining based flow cytometry (reference value: 2.75%); assay type: functional; how it was run: as §2
MCF7 [9] = assay: Induction of apoptosis in human MCF7 cells assessed as reduction in Bcl2 protein levels at 1 uM incubated for 48 hrs by Western blot method; assay type: functional, cell-based; how it was run: as §1
MCF7 [10] = assay: Induction of apoptosis in human MCF7 cells assessed as early apoptotic cells levels at 1 uM incubated for 48 hrs by Annexin V-FITC and propidium iodide staining based flow cytometry (reference value: 3.57%); assay type: functional
MCF7 [11] = assay: Induction of cell cycle arrest in human MCF7 cells assessed as accumulation at S phase at 1 uM incubated for 48 hrs by propidium iodide staining based flow cytometry (reference value: 0.99%); assay type: functional; how it was run: as §2
MCF7 [12] = assay: Induction of apoptosis in human MCF7 cells assessed as early apoptotic cells levels at 0.5 uM incubated for 48 hrs by Annexin V-FITC and propidium iodide staining based flow cytometry (reference value: 3.57%); assay type: functional
MCF7 [13] = assay: Induction of apoptosis in human MCF7 cells assessed as necrotic cells levels at 0.5 uM incubated for 48 hrs by Annexin V-FITC and propidium iodide staining based flow cytometry (reference value: 0.86%); assay type: functional
MCF7 [14] = assay: Induction of apoptosis in human MCF7 cells assessed as necrotic cells levels at 1 uM incubated for 48 hrs by Annexin V-FITC and propidium iodide staining based flow cytometry (reference value: 0.86%); assay type: functional
MCF7 [15] = assay: Induction of cell cycle arrest in human MCF7 cells assessed as accumulation at G0/G1 phase at 1 uM incubated for 48 hrs by propidium iodide staining based flow cytometry (reference value: 77.79%); assay type: functional; how it was run: as §2
MCF7 [16] = assay: Induction of apoptosis in human MCF7 cells assessed as induction of caspase-9 activity at 1 uM incubated for 48 hrs by ELISA method relative to control; assay type: functional
How it was run: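 MCF-7 cells were treated for 48 h, pelleted, washed in PBS and lysed for 15 min. After centrifugation at 20,000 rpm for 15 min, caspase-9 activity in the supernatant was measured with a kit ELISA and expressed relative to untreated control. Mean ± SD of two experiments run in triplicate.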

A549 = assay: Anti-proliferative activity against human A549 cells incubated for 48 hrs by SRB assay; assay type: functional; details: A549, 48 h
MCF7 [17] = assay: Induction of apoptosis in human MCF7 cells assessed as increase in p53 protein levels at 1 uM incubated for 48 hrs by Western blot method; assay type: functional, cell-based; how it was run: as §1
MCF7 [18] = assay: Induction of apoptosis in human MCF7 cells assessed as late apoptotic cells levels at 1 uM incubated for 48 hrs by Annexin V-FITC and propidium iodide staining based flow cytometry (reference value: 3.08%); assay type: functional
HepG2 = assay: Anti-proliferative activity against human HepG2 cells incubated for 48 hrs by SRB assay; assay type: functional; details: HepG2, 48 h
How it was run: (§3)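 SRB assay. Cells in DMEM with 10% FBS were seeded and grown 24 h at 37 °C in CO2. Compounds were diluted from a 10 mM DMSO stock to 1, 5 and 10 µM, with DMSO at most 0.1%, and exposed 48 h. Cells were fixed with 10% TCA for 60 min at 4 °C and stained 20 min at room temperature with 0.4% SRB in 1% acetic acid. Dye was eluted with 10 mM trizma base and absorbance read at 540 nm. Run in triplicate; GI50 given as mean ± SD of three determinations.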

MCF7 [19] = assay: Induction of cell cycle arrest in human MCF7 cells assessed as accumulation at sub G1 phase at 1 uM incubated for 48 hrs by propidium iodide staining based flow cytometry (reference value: 2.75%); assay type: functional; how it was run: as §2
MCF7 [20] = assay: Induction of cell cycle arrest in human MCF7 cells assessed as accumulation at G2/M phase at 0.5 uM incubated for 48 hrs by propidium iodide staining based flow cytometry (reference value: 11.98%); assay type: functional; how it was run: as §2
MCF7 [21] = assay: Anti-proliferative activity against human MCF7 cells incubated for 48 hrs by SRB assay; assay type: functional; details: MCF7, 48 h; how it was run: as §3
MCF7 [22] = assay: Induction of apoptosis in human MCF7 cells assessed as increase in Bax protein levels at 1 uM incubated for 48 hrs by Western blot method; assay type: functional, cell-based; how it was run: as §1
MCF7 [23] = assay: Induction of apoptosis in human MCF7 cells assessed as increase in p27 protein levels at 1 uM incubated for 48 hrs by Western blot method; assay type: functional, cell-based; how it was run: as §1
MCF7 [24] = assay: Induction of apoptosis in human MCF7 cells assessed as viable cells levels at 0.5 uM incubated for 48 hrs by Annexin V-FITC and propidium iodide staining based flow cytometry (reference value: 92.5%); assay type: functional
MCF7 [25] = assay: Induction of ROS generation in human MCF7 cells at 1 uM incubated for 48 hrs by DCFDA dye based flow cytometry (reference value: 1.2%); assay type: functional
MCF7 [26] = assay: Induction of apoptosis in human MCF7 cells assessed as viable cells levels at 1 uM incubated for 48 hrs by Annexin V-FITC and propidium iodide staining based flow cytometry (reference value: 92.5%); assay type: functional
DU-145 = assay: Anti-proliferative activity against human DU145 cells incubated for 48 hrs by SRB assay; assay type: functional; details: DU-145, 48 h; how it was run: as §3

Row | SMILES | inhibition (MCF7 [1]) | Activity (MCF7 [2]) | Activity (MCF7 [3]) [%] | Activity (MCF7 [4]) [%] | Activity (MCF7 [5]) [%] | Activity (MCF7 [6]) [%] | Activity (MCF7 [7]) [%] | Activity (MCF7 [8]) [%] | Activity (MCF7 [9]) | Activity (MCF7 [10]) [%] | Activity (MCF7 [11]) [%] | Activity (MCF7 [12]) [%] | Activity (MCF7 [13]) [%] | Activity (MCF7 [14]) [%] | Activity (MCF7 [15]) [%] | fold change (FC) (MCF7 [16]) | GI50 (A549) [µM] | Activity (MCF7 [17]) | Activity (MCF7 [18]) [%] | GI50 (HepG2) [µM] | further results
1 | COc1ccc(F)cc1C1=C(c2ccccc2)C2(C=CC(=O)C=C2)OC1=O | Active | Active | 1.12 | 7.25 | 16.2 | 2.2 | 81.44 | 2.89 | Active | 6.64 | 1.3 | 4.22 | 1.69 | 4.77 | 88.42 | 2 | 4.6 | Active | 24.21 | 1.4 | Activity (MCF7 [19]): 3.25%; Activity (MCF7 [20]): 9.63%; GI50 (MCF7 [21]): 1 µM; Activity (MCF7 [22]): Active; Activity (MCF7 [23]): Active; Activity (MCF7 [24]): 86.85%; Activity (MCF7 [25]): 57.4%; Activity (MCF7 [26]): 64.39%; GI50 (DU-145): 0.9 µM
2 | O=C1C=CC2(C=C1)OC(=O)C(c1ccc([N+](=O)[O-])cc1)=C2c1ccccc1 | Active | Active | 0.34 | 6.76 | 30.4 | 0.76 | 84.21 | 4.38 | Active | 10.13 | 1.75 | 5.87 | 1.96 | 3.77 | 89.15 | 2 | 4 | Active | 28.87 | 1.5 | Activity (MCF7 [19]): 3.69%; Activity (MCF7 [20]): 3.35%; GI50 (MCF7 [21]): 1 µM; Activity (MCF7 [22]): Active; Activity (MCF7 [23]): Active; Activity (MCF7 [24]): 85.41%; Activity (MCF7 [25]): 78.5%; Activity (MCF7 [26]): 57.24%; GI50 (DU-145): 1.9 µM

Source: ChEMBL document CHEMBL3608272, “Design, synthesis and anticancer properties of novel oxa/azaspiro[4,5]trienones as potent apoptosis inducers through mitochondrial disruption” (2015)
